# Assay results taken from ChEMBL document CHEMBL4689842, “EUbOPEN Chemogenomics Library wave 1” (2021).
# Where “and” joins values, the source holds several entries; their conditions need not be identical. Identical values can stand only once.
# Tested on: HEK-293T
# Experiment: Multiplex assay against HEK293T;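 on Population Tubulin-Different-Phenotype (%): share of the cells with healthy nuclei that show this phenotype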
# Type: toxicity, cell-based
# Settings: human, 10 µM, compound concentration 10 uM
# Outline: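 At seeding, live cells were stained with Hoechst33342, BioTracker Green Microtubule Cytoskeleton Dye, MitoTracker Red and Annexin V Alexa Fluor 680. After compound addition they were imaged on a CQ1 microscope at 37°C and 5% CO2, and CellPathfinder machine-learning gating sorted them into Hoechst high-intensity objects or normal cells, with normal cells further split into healthy, pyknosed or fragmented nuclei and pyknosed cells into mitotic or apoptotic. Tubulin, mitochondrial-mass and membrane-permeability phenotypes are given as per cents of cells with healthy nuclei.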
SMILES,"Population Apoptotic (%) (12 h, replicate 1)","Population Fragmented Nuclei (%) (12 h, replicate 1)","Population Hoechst High Intensity Objects (%) (12 h, replicate 1)","Population Mitotic Cells (%) (12 h, replicate 1)","Population Normal (%) (12 h, replicate 1)","Population Pyknosed Nuclei (%) (12 h, replicate 1)","Total Cell Count (12 h, replicate 1)","Population Apoptotic (%) (12 h, replicate 2)","Population Fragmented Nuclei (%) (12 h, replicate 2)","Population Healthy Nuclei (%) (12 h, replicate 2)","Population Hoechst High Intensity Objects (%) (12 h, replicate 2)","Population Mitotic Cells (%) (12 h, replicate 2)","Population Normal (%) (12 h, replicate 2)","Total Cell Count (12 h, replicate 2)","Population Fragmented Nuclei (%) (24 h, replicate 1)","Population Membrane Permeable-Phenotype (%) (24 h, replicate 1)","Population Mitotic Cells (%) (24 h, replicate 1)","Population Normal (%) (24 h, replicate 1)","Population Tubulin-Different-Phenotype (%) (24 h, replicate 1)","Total Cell Count (24 h, replicate 1)",further results
CN(C)c1ncnc(-c2ccc3nc(Nc4cc(CN5CCN(C(=O)CC(F)(F)F)CC5)ccn4)[nH]c3c2)c1Cl [BAY-440],24% and 18%,30% and 12%,21% and 12%,75% and 81%,78% and 87%,49% and 24%,575 and 589,16% and 6%,2% and 5%,79% and 89%,3% and 1%,83% and 93%,96% and 98%,1131 and 1517,29% and 10%,10% and 16%,66% and 89%,78% and 94%,65% and 25%,555 and 720,"Population Mitochondria Different-Phenotype (%) (12 h, replicate 1): 16% and 8%; Population Membrane Permeable-Phenotype (%) (12 h, replicate 2): 12% and 6%; Population Apoptotic (%) (24 h, replicate 2): 16%; Population Healthy Nuclei (%) (24 h, replicate 2): 76% and 79%; Population Hoechst High Intensity Objects (%) (24 h, replicate 2): 4% and 2%; Population Membrane Permeable-Phenotype (%) (24 h, replicate 2): 8% and 13%; Population Mitotic Cells (%) (24 h, replicate 2): 83%; Population Normal (%) (24 h, replicate 2): 95% and 97%; Total Cell Count (24 h, replicate 2): 1110 and 2572"
COc1ccc(Oc2cc(NCCC(F)(F)F)c3ncc(-c4ccc(C(=O)NC5CC5)c(C)c4)n3n2)c(F)c1F [BAY-1217389],50% and 20%,25% and 12%,20% and 13%,49% and 79%,79% and 86%,46% and 23%,607 and 639,21% and 43%,5% and 2%,89% and 86%,2% and 5%,78% and 56%,97% and 94%,1266 and 966,25% and 9%,9% and 24%,46% and 74%,81% and 92%,84%,575 and 704,"Population Healthy Nuclei (%) (12 h, replicate 1): 28% and 63%; Population Membrane Permeable-Phenotype (%) (12 h, replicate 1): 17% and 25%; Population Tubulin-Different-Phenotype (%) (12 h, replicate 1): 79% and 68%; Population Pyknosed Nuclei (%) (12 h, replicate 2): 5% and 11%; Population Tubulin-Different-Phenotype (%) (12 h, replicate 2): 87% and 95%; Population Apoptotic (%) (24 h, replicate 1): 53% and 25%; Population Healthy Nuclei (%) (24 h, replicate 1): 46% and 80%; Population Hoechst High Intensity Objects (%) (24 h, replicate 1): 18% and 7%; Population Fragmented Nuclei (%) (24 h, replicate 2): 10% and 4%; Population Healthy Nuclei (%) (24 h, replicate 2): 87% and 88%; Population Hoechst High Intensity Objects (%) (24 h, replicate 2): 3% and 6%; Population Mitotic Cells (%) (24 h, replicate 2): 94% and 68%; Population Normal (%) (24 h, replicate 2): 96% and 93%; Population Tubulin-Different-Phenotype (%) (24 h, replicate 2): 91% and 95%; Total Cell Count (24 h, replicate 2): 1717 and 1126"
